# “And” between values parts separate entries of the source, which are not always exact repeats. Identical values can stand only once.
# System: healthy volunteers
# Test: Safety and tolerability
# Assay type: in vivo, human
# Summary of the method: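 Healthy volunteers aged 18–55 y, BMI 18–30 kg/m², randomised double-blind 8:2 to once-daily oral drug or placebo for up to 14 days, with follow-up visits on days 21 and 42. Treatment-emergent AEs coded with MedDRA 23.1 and graded with the WHO toxicity scale, alongside ECGs, laboratory tests and vital signs. The safety population was all subjects receiving at least one dose.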
# [1] = SAD (fasted) All GDC-8264, n = 28
smiles,measurement,setting,value
O=C(c1nc2n(n1)[C@H](c1ccccc1)C[C@@H]2F)C1CC1 [GDC‐8264],No. of TEAEs,"SAD (fasted) 75 mg, n = 5",8
same,No. of deaths,"SAD (fasted) 75 mg, n = 5",0 no. of subjects (%)
same,No. of subjects with at least one Related TEAE,"SAD (fasted) 75 mg, n = 5",1 (20.0) no. of subjects (%)
same,No. of subjects with at least one Serious TEAE,"SAD (fasted) 75 mg, n = 5",0 no. of subjects (%)
same,No. of subjects with at least one TEAE,"SAD (fasted) 75 mg, n = 5",3 (60.0) no. of subjects (%)
same,No. of subjects withdrawn from study due to a TEAE,"SAD (fasted) 75 mg, n = 5",0 no. of subjects (%)
same,TEAE Abdominal pain,"SAD (fasted) 75 mg, n = 5",0 no. of subjects (%)
same,TEAE Back pain,"SAD (fasted) 75 mg, n = 5",1 (20.0) no. of subjects (%)
same,TEAE Catheter site pain,"SAD (fasted) 75 mg, n = 5",0 no. of subjects (%)
same,TEAE Dermatitis contact,"SAD (fasted) 75 mg, n = 5",2 (40.0) no. of subjects (%)
same,TEAE Diarrhea,"SAD (fasted) 75 mg, n = 5",0 no. of subjects (%)
same,TEAE Dizziness,"SAD (fasted) 75 mg, n = 5",0 no. of subjects (%)
same,TEAE Dyspepsia,"SAD (fasted) 75 mg, n = 5",0 no. of subjects (%)
same,TEAE Gastrointestinal sounds abnormal,"SAD (fasted) 75 mg, n = 5",1 (20.0) no. of subjects (%)
same,TEAE Gingivitis,"SAD (fasted) 75 mg, n = 5",0 no. of subjects (%)
same,TEAE Headache,"SAD (fasted) 75 mg, n = 5",0 no. of subjects (%)
same,TEAE Medical device site dermatitis,"SAD (fasted) 75 mg, n = 5",0 no. of subjects (%)
same,TEAE Myalgia,"SAD (fasted) 75 mg, n = 5",1 (20.0) no. of subjects (%)
same,TEAE Nausea,"SAD (fasted) 75 mg, n = 5",2 (40.0) no. of subjects (%)
same,TEAE Presyncope,"SAD (fasted) 75 mg, n = 5",0 no. of subjects (%)
same,TEAE Somnolence,"SAD (fasted) 75 mg, n = 5",0 no. of subjects (%)
same,No. of TEAEs,"SAD (fasted) 150 mg, n = 5",6
same,No. of deaths,"SAD (fasted) 150 mg, n = 5",0 no. of subjects (%)
same,No. of subjects with at least one Related TEAE,"SAD (fasted) 150 mg, n = 5",3 (60.0) no. of subjects (%)
same,No. of subjects with at least one Serious TEAE,"SAD (fasted) 150 mg, n = 5",0 no. of subjects (%)
same,No. of subjects with at least one TEAE,"SAD (fasted) 150 mg, n = 5",4 (80.0) no. of subjects (%)
same,No. of subjects withdrawn from study due to a TEAE,"SAD (fasted) 150 mg, n = 5",0 no. of subjects (%)
same,TEAE Abdominal pain,"SAD (fasted) 150 mg, n = 5",0 no. of subjects (%)
same,TEAE Back pain,"SAD (fasted) 150 mg, n = 5",0 no. of subjects (%)
same,TEAE Catheter site pain,"SAD (fasted) 150 mg, n = 5",0 no. of subjects (%)
same,TEAE Dermatitis contact,"SAD (fasted) 150 mg, n = 5",1 (20.0) no. of subjects (%)
same,TEAE Diarrhea,"SAD (fasted) 150 mg, n = 5",0 no. of subjects (%)
same,TEAE Dizziness,"SAD (fasted) 150 mg, n = 5",0 no. of subjects (%)
same,TEAE Dyspepsia,"SAD (fasted) 150 mg, n = 5",0 no. of subjects (%)
same,TEAE Gastrointestinal sounds abnormal,"SAD (fasted) 150 mg, n = 5",1 (20.0) no. of subjects (%)
same,TEAE Gingivitis,"SAD (fasted) 150 mg, n = 5",0 no. of subjects (%)
same,TEAE Headache,"SAD (fasted) 150 mg, n = 5",1 (20.0) no. of subjects (%)
same,TEAE Medical device site dermatitis,"SAD (fasted) 150 mg, n = 5",0 no. of subjects (%)
same,TEAE Myalgia,"SAD (fasted) 150 mg, n = 5",0 no. of subjects (%)
same,TEAE Nausea,"SAD (fasted) 150 mg, n = 5",1 (20.0) no. of subjects (%)
same,TEAE Presyncope,"SAD (fasted) 150 mg, n = 5",0 no. of subjects (%)
same,TEAE Somnolence,"SAD (fasted) 150 mg, n = 5",0 no. of subjects (%)
same,No. of TEAEs,"SAD (fasted) 225 mg, n = 6",7
same,No. of deaths,"SAD (fasted) 225 mg, n = 6",0 no. of subjects (%)
same,No. of subjects with at least one Related TEAE,"SAD (fasted) 225 mg, n = 6",0 no. of subjects (%)
same,No. of subjects with at least one Serious TEAE,"SAD (fasted) 225 mg, n = 6",0 no. of subjects (%)
same,No. of subjects with at least one TEAE,"SAD (fasted) 225 mg, n = 6",3 (50.0) no. of subjects (%)
same,No. of subjects withdrawn from study due to a TEAE,"SAD (fasted) 225 mg, n = 6",0 no. of subjects (%)
same,TEAE Abdominal pain,"SAD (fasted) 225 mg, n = 6",0 no. of subjects (%)
same,TEAE Back pain,"SAD (fasted) 225 mg, n = 6",0 no. of subjects (%)
same,TEAE Catheter site pain,"SAD (fasted) 225 mg, n = 6",0 no. of subjects (%)
same,TEAE Dermatitis contact,"SAD (fasted) 225 mg, n = 6",0 no. of subjects (%)
same,TEAE Diarrhea,"SAD (fasted) 225 mg, n = 6",0 no. of subjects (%)
same,TEAE Dizziness,"SAD (fasted) 225 mg, n = 6",0 no. of subjects (%)
same,TEAE Dyspepsia,"SAD (fasted) 225 mg, n = 6",0 no. of subjects (%)
same,TEAE Gastrointestinal sounds abnormal,"SAD (fasted) 225 mg, n = 6",0 no. of subjects (%)
same,TEAE Gingivitis,"SAD (fasted) 225 mg, n = 6",0 no. of subjects (%)
same,TEAE Headache,"SAD (fasted) 225 mg, n = 6",0 no. of subjects (%)
same,TEAE Medical device site dermatitis,"SAD (fasted) 225 mg, n = 6",2 (33.3) no. of subjects (%)
same,TEAE Myalgia,"SAD (fasted) 225 mg, n = 6",1 (16.7) no. of subjects (%)
same,TEAE Nausea,"SAD (fasted) 225 mg, n = 6",0 no. of subjects (%)
same,TEAE Presyncope,"SAD (fasted) 225 mg, n = 6",1 (16.7) no. of subjects (%)
same,TEAE Somnolence,"SAD (fasted) 225 mg, n = 6",0 no. of subjects (%)
same,No. of TEAEs,[1],33
same,No. of deaths,[1],0 no. of subjects (%)
same,No. of subjects with at least one Related TEAE,[1],4 (14.3) no. of subjects (%)
same,No. of subjects with at least one Serious TEAE,[1],0 no. of subjects (%)
same,No. of subjects with at least one TEAE,[1],19 no. of subjects (%) and 19 (67.9) no. of subjects (%)
same,No. of subjects withdrawn from study due to a TEAE,[1],0 no. of subjects (%)
same,TEAE Abdominal pain,[1],2 (7.1) no. of subjects (%)
same,TEAE Back pain,[1],1 (3.6) no. of subjects (%)
same,TEAE Catheter site pain,[1],1 (3.6) no. of subjects (%)
same,TEAE Dermatitis contact,[1],4 (14.3) no. of subjects (%)
same,TEAE Diarrhea,[1],0 no. of subjects (%)
same,TEAE Dyspepsia,[1],1 (3.6) no. of subjects (%)
same,TEAE Gastrointestinal sounds abnormal,[1],2 (7.1) no. of subjects (%)
same,TEAE Gingivitis,[1],0 no. of subjects (%)
same,TEAE Headache,[1],4 (14.3) no. of subjects (%)
same,TEAE Medical device site dermatitis,[1],2 (7.1) no. of subjects (%)
same,TEAE Myalgia,[1],2 (7.1) no. of subjects (%)
same,TEAE Nausea,[1],3 (10.7) no. of subjects (%)
same,TEAE Presyncope,[1],2 (7.1) no. of subjects (%)
same,TEAE Somnolence,[1],0 no. of subjects (%)
same,No. of TEAEs,"SAD (high fat) 75 mg, n = 5",4
same,No. of deaths,"SAD (high fat) 75 mg, n = 5",0 no. of subjects (%)
same,No. of subjects with at least one Related TEAE,"SAD (high fat) 75 mg, n = 5",0 no. of subjects (%)
same,No. of subjects with at least one Serious TEAE,"SAD (high fat) 75 mg, n = 5",0 no. of subjects (%)
same,No. of subjects with at least one TEAE,"SAD (high fat) 75 mg, n = 5",2 (40.0) no. of subjects (%)
same,No. of subjects withdrawn from study due to a TEAE,"SAD (high fat) 75 mg, n = 5",0 no. of subjects (%)
same,TEAE Abdominal pain,"SAD (high fat) 75 mg, n = 5",0 no. of subjects (%)
same,TEAE Back pain,"SAD (high fat) 75 mg, n = 5",0 no. of subjects (%)
same,TEAE Catheter site pain,"SAD (high fat) 75 mg, n = 5",0 no. of subjects (%)
same,TEAE Dermatitis contact,"SAD (high fat) 75 mg, n = 5",1 (20.0) no. of subjects (%)
same,TEAE Diarrhea,"SAD (high fat) 75 mg, n = 5",0 no. of subjects (%)
same,TEAE Dizziness,"SAD (high fat) 75 mg, n = 5",0 no. of subjects (%)
same,TEAE Dyspepsia,"SAD (high fat) 75 mg, n = 5",0 no. of subjects (%)
same,TEAE Gastrointestinal sounds abnormal,"SAD (high fat) 75 mg, n = 5",0 no. of subjects (%)
same,TEAE Gingivitis,"SAD (high fat) 75 mg, n = 5",0 no. of subjects (%)
same,TEAE Headache,"SAD (high fat) 75 mg, n = 5",1 (20.0) no. of subjects (%)
same,TEAE Medical device site dermatitis,"SAD (high fat) 75 mg, n = 5",0 no. of subjects (%)
same,TEAE Myalgia,"SAD (high fat) 75 mg, n = 5",0 no. of subjects (%)
same,TEAE Nausea,"SAD (high fat) 75 mg, n = 5",1 (20.0) no. of subjects (%)
same,TEAE Presyncope,"SAD (high fat) 75 mg, n = 5",0 no. of subjects (%)
same,TEAE Somnolence,"SAD (high fat) 75 mg, n = 5",0 no. of subjects (%)
same,"changes in clinical laboratory results, vital signs, ECGs, or physical examinations",SAD and MAD stages,no significant changes
same,severity of adverse events in GDC-8264-treated subjects,both stages (SAD and MAD),mild
